FGF22 binding: shifts melting point of recombinant human FGF22; recombinant FGF22 thermal shift, SYPRO orange fluorescence; percent of sucrose octasulfate shift, DMSO zero; activity (Tm shift, normalised), % at 9.99 µM; hit rate 1.5% among 340,000; AID 651658;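 active = mean Tm shift, scaled 0 neutral to 100 positive control, at about 1.3% or above, every replicate too, limit read from the data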
Target sequence (Q9HCT0 whole entry, looked up): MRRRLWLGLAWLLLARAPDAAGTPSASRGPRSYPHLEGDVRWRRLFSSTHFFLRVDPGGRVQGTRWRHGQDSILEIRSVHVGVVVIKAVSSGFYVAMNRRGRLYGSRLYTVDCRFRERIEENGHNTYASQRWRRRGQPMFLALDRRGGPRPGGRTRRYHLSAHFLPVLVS
EBNA-1 inh: blocks EBNA-1 binding to DNA; inhibition, % at 14.8 µM; EBNA-1 DNA binding, fluorescence polarization; AID 1950; hit rate 0.34% among 300,000; in the data active = inhibition above about 28%
NR3A LBD binder: modulators (binders) of human NR3A ligand-binding domain | Tm shift relative to glycine control, % at 25 µM | hit rate 2.5% among 340,000 | NR3A LBD differential scanning fluorimetry, Tm shift; 0% = protein alone, 100% = glycine-bound protein;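 active = melting temperature shift of at least 10% of the positive control shift, at one fixed dose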
ZTA counter: blocks Epstein-Barr virus ZTA, an EBNA-1 counter-screen; P03206; ZTA-DNA binding, fluorescence polarization; inhibition, % at 11 µM; hit rate 0.15% among 320,000; in the data active = inhibition above about 33%
Target sequence (P03206 whole entry, looked up): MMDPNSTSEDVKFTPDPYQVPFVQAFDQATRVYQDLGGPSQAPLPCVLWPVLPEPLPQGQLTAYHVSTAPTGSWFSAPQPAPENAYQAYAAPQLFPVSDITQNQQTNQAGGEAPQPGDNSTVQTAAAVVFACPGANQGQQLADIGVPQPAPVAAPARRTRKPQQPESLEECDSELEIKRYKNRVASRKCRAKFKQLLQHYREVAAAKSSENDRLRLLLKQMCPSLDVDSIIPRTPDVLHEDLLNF
NS3 helicase inh: HCV NS3 helicase inhibition; hit rate 0.56% among 290,000; NS3 helicase DNA unwinding, Cy5 molecular beacon fluorescence; AID 1800; inhibition, % at 10.9 µM;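 active = inhibition above the mean of all tested compounds plus 3 SD, set per campaign, cut at about 35% in these data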;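 note: 0% = DMSO wells and 100% = thioflavine S control wells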
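Control set: DMSO versus 110 µM thioflavine S; Material: NS3 helicase fragment of HCV; Measured by: Cy5 fluorescence at 0 and 60 min, beacon hairpin quenching; Read-out basis: percent inhibition from t60/t0 fluorescence ratio; Times: reaction time 60 min, 25 °C; Repeats: single replicate; Compound dosing: single dose, 10.9 µM nominal final, DMSO 0.8% final.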
DNA FID counter: fluorescent intercalator displacement, NS3 helicase counter-screen; DNA fluorescent intercalator displacement, fluorescence; inhibition, % at 7.9 µM; hit rate 0.17% among 290,000; AID 1845; in the data active = inhibition above about 37%;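 note: 0% = vehicle and 100% = reference compound; higher means more ethidium bromide displaced from hairpin DNA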
ZTA inh confirm: EBV ZTA DNA binding inhibition, confirmation; Zta-ZRE DNA binding, fluorescence polarization; shares compounds with ZTA counter; inhibition, % at 11.1 µM; AID 2361; hit rate 30% among 320;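 active = mean inhibition across triplicate runs above the hit threshold derived for the original primary screen, cut at about 33% in these data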;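 note: 0% = Zta with DMSO and 100% = wells lacking Zta protein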
EBNA1 counter: counter-screen for ZTA inhibitors: EBNA-1 DNA binding inhibition | shares compounds with ZTA counter | fluorescence polarization | inhibition, % at 14.8 µM | 320 tested, under 10 active | AID 2362; call rule not given here
Starred values were filed as active, the others as inactive. Rows were chosen to be rich in hits. Some 3.6% of all compounds tested hit in one or more screens of this group.

What do the screens show for `O=C(O)/C(=C\c1ccc2ccccc2c1)c1cccc2ccccc12`?
FGF22 binding: 0; EBNA-1 inh: 8; NR3A LBD binder: 0; ZTA counter: 36*; ZTA inh confirm: 2; EBNA1 counter: 8

Results for O=C(C[C@@H]1C[C@H]2c3cc(NC(=O)C4CCC4)ccc3O[C@H]2[C@@H](CO)O1)NCc1ccc(Cl)cc1 ?
FGF22 binding: 0

Results for CO[C@H](CN(C)S(=O)(=O)c1ccc(Cl)cc1)[C@H](C)CN(C(=O)Nc1ccccc1F)[C@@H](C)CO ?
FGF22 binding: 0

What do the screens show for `C[C@@H]1CN([C@H](C)CO)C(=O)Cc2cc(NC(=O)NC3CCCCC3)ccc2O[C@@H]1CN(C)C(=O)Nc1ccccc1`?
FGF22 binding: 0

How did CCn1c(SCC(=O)Nc2nc(C)c(C)s2)nnc1-c1cccnc1 do in these assays?
FGF22 binding: 0; EBNA-1 inh: -6; NR3A LBD binder: -4; ZTA counter: 11; NS3 helicase inh: 2; DNA FID counter: -17

Results for Cc1ccc(-n2nc(C(=O)NCc3ccco3)c3c4ccccc4n(C)c3c2=O)cc1 ?
EBNA-1 inh: 15; NR3A LBD binder: 1; ZTA counter: 45*; NS3 helicase inh: -1; DNA FID counter: -12; ZTA inh confirm: 1; EBNA1 counter: 22

What do the screens show for `COC(=O)C[C@H]1CC[C@@H]2[C@H](COc3ccc(NC(=O)c4cc(F)cc(F)c4)cc3C(=O)N2C)O1`?
FGF22 binding: 0

How did Cc1ccc(C(C(=O)NC2CCCC2)N(Cc2ccc3c(c2)OCO3)C(=O)c2snc(C(N)=O)c2N)cc1 (configuration not stated) do in these assays?
FGF22 binding: 0; EBNA-1 inh: 5; NR3A LBD binder: 1; ZTA counter: 57*; NS3 helicase inh: -7; DNA FID counter: -21; ZTA inh confirm: 1; EBNA1 counter: -9

How did CN(c1ccccc1)S(=O)(=O)c1cccc(NC(=O)c2cc3ccccc3oc2=O)c1 do in these assays?
FGF22 binding: 0; EBNA-1 inh: -10; NR3A LBD binder: -1; ZTA counter: -5; NS3 helicase inh: 5; DNA FID counter: 1

Results for COc1ccc(Br)cc1CNc1ccc(O)cc1 ?
EBNA-1 inh: -1; NR3A LBD binder: -2; ZTA counter: 40*; NS3 helicase inh: 9; DNA FID counter: -7; ZTA inh confirm: -5; EBNA1 counter: 0

What do the screens show for `O=C(CN1C(=O)/C(=C/c2ccco2)SC1=S)Nc1ccc(C(=O)O)c(O)c1`?
FGF22 binding: 1; EBNA-1 inh: 12; NR3A LBD binder: 7; ZTA counter: 57*; NS3 helicase inh: 27; DNA FID counter: 26; ZTA inh confirm: 19; EBNA1 counter: -5

How did C#CCOCCOCCOCCNc1nc(N2CCN(C(=O)CCCCCCCCCCNC(=O)[C@H]([C@@H](C)CC)n3cc(CCCCN=C(N)N)nn3)CC2)nc(N2CCN(C(=O)CCCCCCCCCCNC(=O)[C@@H]([C@H](C)O)n3cc(C)nn3)CC2)n1 do in these assays?
EBNA-1 inh: 4; NR3A LBD binder: 3; ZTA counter: 68*; ZTA inh confirm: 61*; EBNA1 counter: 1

What do the screens show for `Cc1nc2c(-c3ccc(F)cc3)cnn2c(N)c1-c1ccc(F)cc1`?
FGF22 binding: 0; EBNA-1 inh: -1; NR3A LBD binder: 8; ZTA counter: 38*; NS3 helicase inh: -26; DNA FID counter: -2; ZTA inh confirm: -2; EBNA1 counter: -12

What do the screens show for `Nc1nc(Nc2ccccc2F)sc1C(=O)c1ccccc1`?
FGF22 binding: 0; EBNA-1 inh: -8; NR3A LBD binder: -1; ZTA counter: 52*; NS3 helicase inh: 2; DNA FID counter: -9; ZTA inh confirm: 6; EBNA1 counter: -6

What do the screens show for `COc1ccc(CCNC(=O)C2c3ccccc3C(=O)N2CCC(C)C)cc1OC` (configuration not stated)?
FGF22 binding: 0; EBNA-1 inh: -18; NR3A LBD binder: 1; ZTA counter: 75*; NS3 helicase inh: 3; DNA FID counter: -25; ZTA inh confirm: -6; EBNA1 counter: 5

How did CCC(=O)Nc1nc2ccc3sc(C)nc3c2s1 do in these assays?
FGF22 binding: 0; EBNA-1 inh: 11; NR3A LBD binder: -1; ZTA counter: 35*; NS3 helicase inh: 10; DNA FID counter: -7; ZTA inh confirm: -7; EBNA1 counter: -4

What do the screens show for `Cc1ccc(-c2ccc([C@@H]3[C@H]4CN(C(=O)c5cccnc5)CC(=O)N4[C@H]3CO)cc2)cc1`?
FGF22 binding: 0

How did CCCN(CCC)C(=O)COc1cc(=O)n(CC)c2ccccc12 do in these assays?
FGF22 binding: 0; EBNA-1 inh: 0; NR3A LBD binder: -1; ZTA counter: 118*; NS3 helicase inh: 0; DNA FID counter: -24; ZTA inh confirm: -3; EBNA1 counter: -3

Results for O=C(C[C@@H]1C=C[C@@H](NC(=O)c2cccc(F)c2)[C@H](CO)O1)NCc1ccc(Oc2ccccc2)cc1 ?
FGF22 binding: 0

Results for Cc1noc(C)c1NC(=O)N(C)C[C@@H]1OCCCC[C@@H](C)Oc2ccc(NC(=O)NC3CCCCC3)cc2C(=O)N([C@H](C)CO)C[C@H]1C ?
FGF22 binding: 1

What do the screens show for `COc1ccc(-c2cnc3c(c2)C(=O)N([C@@H](C)CO)C[C@H](C)[C@H](CN(C)C(=O)C2CCCCC2)O3)cc1`?
FGF22 binding: 0

What do the screens show for `O=C(CSc1ncnc2scc(-c3ccccc3)c12)N1CCN(Cc2ccc3c(c2)OCO3)CC1`?
FGF22 binding: 0; EBNA-1 inh: 14; NR3A LBD binder: -8; ZTA counter: 59*; NS3 helicase inh: -1; DNA FID counter: -20; ZTA inh confirm: 160*; EBNA1 counter: 72*

What do the screens show for `CC(C(=O)OCC(=O)c1ccc(Br)cc1)N1C(=O)C2C3C=CC(C3)C2C1=O` (configuration not stated)?
FGF22 binding: 0; EBNA-1 inh: -2; NR3A LBD binder: 0; ZTA counter: 36*; NS3 helicase inh: -1; DNA FID counter: -29; ZTA inh confirm: -8; EBNA1 counter: -6

How did O=c1[nH]c(Nc2ccccc2)cc2cc(Br)ccc12 do in these assays?
FGF22 binding: 0; EBNA-1 inh: -6; NR3A LBD binder: -14; ZTA counter: 41*; ZTA inh confirm: 2; EBNA1 counter: -5

How did O=C(NC1Cc2ccccc2C1)[C@@H]1[C@@H](CO)[C@@H]2Cn3c(ccc(C4=CCCCC4)c3=O)[C@H]1N2CC1CC1 do in these assays?
FGF22 binding: 0

Screening data (PubChem BioAssay)
